In brackets after ≈: the same amount, converted by molar mass.

Consider 45 molecules from ChEMBL document CHEMBL2407056, “3-(Oxazolo[4,5-b]pyridin-2-yl)anilides as a novel class of potent inhibitors for the kinetoplastid Trypanosoma brucei, the causative agent for human African trypanosomiasis” (Eur J Med Chem, 2013).

Data set [1] can be described thus: Selectivity index, ratio of IC50 for HEK293 cells to IC50 for Trypanosoma brucei brucei 427 bloodstream form. It counts as toxicity, cell-based. To be noted: human, read-out: Ratio IC50. In outline:
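HEK293 cells (55 µL of 72,727 cells/mL in DMEM + 10% FCS) in 384-well plates, 24 h at 37 °C/5% CO2. Drug diluted 1:21 from DMSO, final 83.34 to 0.0004 µM, 48 h. […] SI relative to T. b. brucei.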

The subject of data set [2] is Trypanosoma brucei brucei. The data set is described as follows: Antitrypanosomal activity against Trypanosoma brucei brucei 427 bloodstream form after 48 hrs by Alamar blue assay. Type of data set: functional, organism-based. To be noted: Trypanosoma brucei, 427, 48 h. In outline: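 Bloodstream parasites in 384-well plates, 24 h preincubation at 37 °C/5% CO2. DMSO dilutions diluted 1:21 in DMEM and added to give final 41.67 to 0.0004 µM; 48 h incubation. 70% Alamar Blue in HMI-9 + 10% FCS added, 2 h at 37 °C then 22 h at room temperature; read at ex 535/em 590 nm.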

A short description of data set [3]: Kinetic solubility of the compound in phosphate buffer at pH 2 by nephelometry. Type of data set: physicochemical. To be noted: read-out: Kinetic_solubility.
The nature of data set [4]: Kinetic solubility of the compound in phosphate buffer at pH 6.5 by nephelometry. To be noted: read-out: Kinetic_solubility. It counts as physicochemical. In outline:
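DMSO stocks spiked into pH 6.5 phosphate buffer or 0.01 M HCl (about pH 2.0), final DMSO 1% (v/v). Solubility range determined by nephelometry.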

Data set [5] can be described thus: Half life in human liver microsomes at 1 uM by LC-MS analysis. Type of data set: ADME, Microsome. The method in brief:
(§1)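 Compound at 1 µM final (1 in 500 dilution of stock) incubated at 37 °C with human liver microsomes in 0.1 M phosphate buffer pH 7.4, 0.4 mg/mL protein. First-order depletion rate from exponential decay fit used to derive in vitro CLint and half-life; predicted hepatic extraction ratio from scaled CLint with liver blood flow 20.7 mL/min/kg.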

Data set [6] is described as follows: Intrinsic clearance in human liver microsomes at 1 uM after 60 mins by LC-MS analysis. It counts as ADME, Microsome. To be noted: read-out: CLH. In outline:
as §1

Data set [7] is described as follows: Partition coefficient, log D of the compound at pH 7.4 by HPLC analysis. It counts as physicochemical. To be noted: octanol/water. In outline: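 Chromatographic gradient HPLC: mobile phase 50 mM ammonium acetate pH 7.4 (or ammonium formate pH 3.0) with an acetonitrile gradient of 0–100% over 10 min; UV detection at 220 and 254 nm.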

On to `Cc1ccoc1C(=O)Nc1ccc(Cl)c(-c2nc3ncccc3o2)c1`, for which the selectivity ratio in data set [1] is greater than 130. In addition, the IC50 in data set [2] came out at 650 nM.

In the case of `O=C(Nc1ccc(Cl)c(-c2nc3ncccc3o2)c1)c1cc[nH]n1`, the IC50 in data set [2] was greater than 10000 nM.

`O=C(Nc1cccc(-c2nc3ncc(-c4ccccc4)cc3o2)c1)c1ccco1`: in data set [1], the selectivity ratio came to 84. This molecule also displayed an IC50 in data set [2] of 120 nM.

In turn, `O=C(Nc1cccc(-c2nc3ncccc3o2)c1Cl)c1ccco1` returned an IC50 in data set [2] greater than 10000 nM.

Molecule `Cc1c(NC(=O)c2ccco2)cccc1-c1nc2ncccc2o1` showed an IC50 in data set [2] greater than 10000 nM.

As for `Cc1ccc(NC(=O)c2occc2C)cc1-c1nc2ncccc2o1`, the results for the solubility kinetic in data set [3] and in data set [4] were 1.6 µg/mL (≈ 4.8 µM) and less than 1.6 µg/mL, respectively. Also, the half-life at 1 µM in data set [5] was determined as 8 min. The microsomal CLint at 1 µM in data set [6] is 228 µL/min/mg. In data set [7], this molecule showed a logD of 3.3. Moreover, the selectivity ratio in data set [1] turned out to be 145. In data set [2], this molecule gave an IC50 of 570 nM.

As for `Cc1ccoc1C(=O)Nc1cccc(-c2nc3ncccc3o2)c1`, the solubility kinetic in data set [3] came to 6.3 µg/mL (≈ 19.7 µM); in data set [4] it was 3.1 µg/mL (≈ 9.71 µM). Further, the half-life at 1 µM in data set [5] was 10 min. In data set [6], the microsomal CLint at 1 µM stood at 181 µL/min/mg. In data set [7], this molecule registered a logD of 2.9. Further, in data set [1], the selectivity ratio turned out to be 115. Further, the IC50 in data set [2] was 170 nM.

The molecule `O=C(Nc1ccc(Cl)c(-c2nc3ncccc3o2)c1)c1c[nH]cn1` displayed an IC50 in data set [2] greater than 10000 nM.

On to `O=C(Nc1cc(-c2nc3ncccc3o2)ccc1F)c1ccco1`, for which the selectivity ratio in data set [1] is 13. In data set [2], this molecule registered an IC50 of 6300 nM.

On to `Cc1ccc(NC(=O)c2ccoc2)cc1-c1nc2ncccc2o1`, for which the solubility kinetic in data set [3] was found to be 12.5 µg/mL (≈ 39.1 µM); in data set [4] it was 6.3 µg/mL (≈ 19.7 µM). The same molecule had a half-life at 1 µM in data set [5] of 10 min. In addition, the microsomal CLint at 1 µM in data set [6] was determined as 176 µL/min/mg. The logD in data set [7] is 2.7. Besides, in data set [1], the selectivity ratio worked out at 103. The same molecule gave an IC50 in data set [2] of 310 nM.

In data set [2], `COc1ccccc1C(=O)Nc1ccc(Cl)c(-c2nc3ncccc3o2)c1` displayed a half-maximal inhibitory concentration (IC50) greater than 10000 nM.

`O=C(Nc1cccc(-c2nc3ncccc3o2)c1F)c1ccco1` showed an IC50 in data set [2] greater than 10000 nM.

In data set [2], `CN(C(=O)c1ccoc1)c1ccc(Cl)c(-c2nc3ncccc3o2)c1` displayed an IC50 greater than 10000 nM.

In the case of `O=C(Nc1ccc(F)c(-c2nc3ncccc3o2)c1)c1ccoc1`, the solubility kinetic came out at 12.5 µg/mL (≈ 38.7 µM) in data set [3] and 6.3 µg/mL (≈ 19.5 µM) in data set [4]. This molecule also gave a half-life at 1 µM in data set [5] of 11 min. Further, the microsomal CLint at 1 µM in data set [6] was 154 µL/min/mg. The molecule further came in with a logD in data set [7] of 2.4. In addition, the selectivity ratio in data set [1] was 680. In addition, the IC50 in data set [2] was 120 nM.

In the case of `O=C(Nc1cccc(-c2nc3ncccc3o2)c1)c1ccco1`, in data set [1], the selectivity ratio is greater than 245. For the same molecule, the IC50 in data set [2] is 340 nM.

With `O=C(Nc1cccc(-c2nc3ncccc3[nH]2)c1)c1ccoc1`, in data set [1], the selectivity ratio amounted to 39. Moreover, inhibition in data set [2] was half-maximal at 1000 nM (IC50).

On to `O=C(Nc1ccc(Cl)c(-c2nc3ncccc3o2)c1)c1ccno1`, for which the IC50 in data set [2] is 3200 nM.

Turning to `O=C(Nc1ccc(Cl)c(-c2nc3ccccc3o2)c1)c1ccco1`, the IC50 in data set [2] is greater than 10000 nM.

Regarding `O=C(Nc1cccc(-c2nc3ncccc3o2)c1)c1cnco1`, the selectivity ratio in data set [1] turned out to be 29. This molecule gave an IC50 in data set [2] of 2900 nM.

Take `O=C(Nc1ccc(Cl)c(-c2nc3ncccc3o2)c1)c1ccccn1`: in data set [1], the selectivity ratio came out at 15. For the same molecule, the IC50 in data set [2] was 5700 nM.

For the molecule `O=C(Nc1cc(-c2nc3ncccc3o2)ccc1Cl)c1ccco1`, the IC50 in data set [2] is greater than 10000 nM.

Take `O=C(Nc1cc(F)cc(-c2nc3ncccc3o2)c1)c1ccco1`: the half-inhibitory concentration (IC50) in data set [2] was greater than 10000 nM.

In data set [2], `O=C(Nc1cncc(-c2nc3ncccc3o2)c1)c1ccco1` had an IC50 greater than 10000 nM.

On to `Cc1ccc(NC(=O)c2cscn2)cc1-c1nc2ncccc2o1`, for which, in data set [1], the selectivity ratio amounted to 32. Half-maximal inhibition in data set [2] (IC50) was put at 2600 nM.

Regarding `COc1cccc(C(=O)Nc2ccc(Cl)c(-c3nc4ncccc4o3)c2)c1`, in data set [2], the IC50 was greater than 10000 nM.

As to `COc1ccc(-c2nc3ncccc3o2)cc1NC(=O)c1ccco1`, the selectivity ratio in data set [1] stood at 74. The molecule further displayed an IC50 in data set [2] of 1100 nM.

For `O=C(Nc1ccc(F)c(-c2nc3ncccc3o2)c1)c1cscn1`, the solubility kinetic in data set [3] and in data set [4] was 3.1 µg/mL (≈ 9.11 µM) throughout. Further, the half-life at 1 µM in data set [5] amounted to 36 min. The microsomal CLint at 1 µM in data set [6] turned out to be 48 µL/min/mg. Further, the logD in data set [7] is 2.3. In addition, in data set [1], the selectivity ratio amounted to 110. Also, the IC50 in data set [2] turned out to be 760 nM.

The molecule `O=C(Nc1cc(-c2nc3ncccc3o2)ccn1)c1ccco1` displayed a half-inhibitory concentration (IC50) in data set [2] greater than 10000 nM.

Consider `O=C(Nc1cccc(-c2nc3ncc(-c4ccc(Cl)cc4)cc3o2)c1)c1ccco1`, for which, in data set [1], the selectivity ratio was 150. For the same molecule, it took 550 nM to reach half-maximal inhibition in data set [2] (IC50).

For the molecule `O=C(Nc1ccc(F)c(-c2nc3ncccc3o2)c1)c1ccco1`, the selectivity ratio in data set [1] came out at 290. For the same molecule, inhibition in data set [2] was half-maximal at 290 nM (IC50).

As for `COc1ccc(-c2cnc3nc(-c4cccc(NC(=O)c5ccco5)c4)oc3c2)cc1`, the selectivity ratio in data set [1] was determined as 130. This molecule showed an IC50 in data set [2] of 630 nM.

Take `O=C(Nc1cccc(-c2nc3ncccc3[nH]2)c1)c1ccco1`: the selectivity ratio in data set [1] came to 54. For the same molecule, half-maximal inhibition in data set [2] (IC50) was put at 780 nM.

Turning to `COCC(=O)Nc1ccc(Cl)c(-c2nc3ncccc3o2)c1`, the 50% inhibitory concentration (IC50) in data set [2] is greater than 10000 nM.

On to `O=C(Nc1ccc(Cl)c(-c2nc3ncccc3o2)c1)c1cnco1`, for which, in data set [1], the selectivity ratio is greater than 45. For the same molecule, the IC50 in data set [2] was determined as 1500 nM.

In turn, `O=C(Nc1ccc(Cl)c(-c2nc3ncccc3o2)c1)c1ccncc1` gave an IC50 in data set [2] of 3400 nM. In other words, the single-digit micromolar range.

Turning to `O=C(Nc1ccc(F)c(-c2nc3ncccc3o2)c1)c1cnco1`, the solubility kinetic in data set [3] and in data set [4] was 6.3 µg/mL (≈ 19.4 µM) throughout. The molecule also gave a half-life at 1 µM in data set [5] of 124 min. Besides, the microsomal CLint at 1 µM in data set [6] amounted to 14 µL/min/mg. The logD in data set [7] was 1.7. Moreover, in data set [1], the selectivity ratio came to 43. For the same molecule, the midpoint of inhibition in data set [2], the IC50, lay at 2000 nM.

In data set [2], `Cc1ccc(NC(=O)c2cnco2)cc1-c1nc2ncccc2o1` returned an IC50 greater than 10000 nM.

Turning to `O=C(Nc1cccc(-c2nc3ncccc3o2)c1)c1cscn1`, the selectivity ratio in data set [1] was found to be 63. This molecule also came in with a half-inhibitory concentration (IC50) in data set [2] of 1300 nM.

`CN(C(=O)c1ccccc1)c1ccc(Cl)c(-c2nc3ncccc3o2)c1` yielded an IC50 in data set [2] greater than 10000 nM.

Consider `O=C(Nc1ccc(Cl)c(-c2nc3ncccc3o2)c1)c1cc2ccccc2o1`, for which the IC50 in data set [2] was greater than 10000 nM.

Regarding `O=C(Nc1cccc(-c2nc3ncccc3o2)c1)c1ccoc1`, the selectivity ratio in data set [1] was 89. In data set [2], this molecule registered an IC50 of 600 nM.

In data set [2], `O=C(Nc1ccc(Cl)c(-c2nc3ncccc3o2)c1)c1cccnc1` displayed an IC50 greater than 10000 nM.

Take `Cc1ccoc1C(=O)Nc1ccc(F)c(-c2nc3ncccc3o2)c1`: the solubility kinetic in data set [3] and in data set [4] was 1.6 µg/mL (≈ 4.74 µM) in each case. The half-life at 1 µM in data set [5] amounted to 9 min. In addition, the microsomal CLint at 1 µM in data set [6] was 202 µL/min/mg. Moreover, the logD in data set [7] was 2.9. Besides, the selectivity ratio in data set [1] came out at 840. Moreover, the IC50 in data set [2] was 100 nM.

On to `Cc1ccc(NC(=O)c2ccco2)cc1-c1nc2ncccc2o1`, for which the selectivity ratio in data set [1] is greater than 88. This molecule registered an IC50 in data set [2] of 940 nM.

Consider `Cc1ccc(-c2nc3ncccc3o2)cc1NC(=O)c1ccco1`, for which the selectivity ratio in data set [1] stood at 13. The same molecule had an IC50 in data set [2] of 6200 nM.
